Measurements published in ChEMBL document CHEMBL1141765, “Alkaloids from Alangium javanicum and Alangium grisolleoides that mediate Cu2+-dependent DNA strand scission” (J Nat Prod, 2005).
Values joined by “and” are separate entries in the source; they are usually repeats but may differ in a detail not shown here. Equal entries are not always repeated.

Legend:
[1] = system: Escherichia coli; test: Induction of DNA strand scission activity against Escherichia coli pSP64 assessed as form 2 DNA levels at 200 uM after 2 hrs by electrophoresis in presence of equimolar amount of Cu2+
[2] = system: Escherichia coli; test: Induction of DNA strand scission activity against Escherichia coli pSP64 assessed as form 2 DNA levels at 100 uM after 2 hrs by electrophoresis in presence of equimolar amount of Cu2+
[3] = system: Escherichia coli; test: Induction of DNA strand scission activity against Escherichia coli pSP64 assessed as form 2 DNA levels at 10 uM after 2 hrs by electrophoresis in presence of equimolar amount of Cu2+
[4] = system: Escherichia coli; test: Induction of DNA strand scission activity against Escherichia coli pBR322 assessed as form 2 DNA levels at 50 uM after 60 mins by electrophoresis in presence of 20 uM Cu2+; assay type: functional
Summary of the method: (§1)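 Supercoiled pBR322 plasmid DNA (500 ng) was incubated with compound, with or without 20 µM Cu2+, in 10 mM Tris-HCl, pH 8.0. Compound came from DMSO, final DMSO ≤5%. Incubation was 37 °C for 60 min. Blank (DNA only) and Cu2+-only controls were included. Samples were run on 1.0% agarose gels with ethidium bromide in TBE, pH 8.3. Form I→Form II conversion was quantified by gel densitometry.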

[5] = system: Escherichia coli; test: Induction of DNA strand scission activity against Escherichia coli pBR322 assessed as form 2 DNA levels at 200 uM after 60 mins by electrophoresis in presence of 20 uM Cu2+; assay type: functional
Summary of the method: as §1

[6] = system: Escherichia coli; test: Induction of DNA strand scission activity against Escherichia coli pBR322 assessed as form 2 DNA levels at 500 uM after 60 mins by electrophoresis in absence of 20 uM Cu2+; assay type: functional
Summary of the method: as §1

[7] = system: Escherichia coli; test: Induction of DNA strand scission activity against Escherichia coli pBR322 assessed as form 2 DNA levels at 10 uM after 60 mins by electrophoresis in presence of 20 uM Cu2+; assay type: functional
Summary of the method: as §1

[8] = system: Escherichia coli; test: Induction of DNA strand scission activity against Escherichia coli pBR322 assessed as form 2 DNA levels at 500 uM after 60 mins by electrophoresis in presence of 20 uM Cu2+; assay type: functional
Summary of the method: as §1

[9] = system: Escherichia coli; test: Induction of DNA strand scission activity against Escherichia coli pBR322 assessed as form 2 DNA levels at 100 uM after 60 mins by electrophoresis in presence of 20 uM Cu2+; assay type: functional
Summary of the method: as §1

[10] = system: Escherichia coli; test: Induction of DNA strand scission activity against Escherichia coli pBR322 assessed as form 2 DNA levels at 200 uM after 60 mins by electrophoresis in absence of 20 uM Cu2+; assay type: functional
Summary of the method: as §1

[11] = system: Escherichia coli; test: Induction of DNA strand scission activity against Escherichia coli pBR322 assessed as form 2 DNA levels at 25 uM after 60 mins by electrophoresis in presence of 20 uM Cu2+; assay type: functional
Summary of the method: as §1

Structure (SMILES)	Activity [1]	Activity [2]	Activity [3]	Activity [4]	Activity [5]	Activity [6]	Activity [7]	Activity [8]	Activity [9]	Activity [10]	Activity [11]
C=C[C@H]1[C@H](O[C@@H]2O[C@H](CO)[C@@H](O)[C@H](O)[C@H]2O)OC=C2C(=O)N3CC[C@]4(C(=O)Nc5ccccc54)[C@H]3C[C@H]21	7%	5%	0%								
C=C[C@H]1[C@H](O[C@@H]2O[C@H](CO)[C@@H](O)[C@H](O)[C@H]2O)OC=C2C(=O)N3CCc4cc(OC)c(O)cc4[C@H]3C[C@H]21				18%	30%	3%	14%	42%	25%		
C=C[C@H]1[C@H](O[C@@H]2O[C@H](CO)[C@@H](O)[C@H](O)[C@H]2O)OC=C2C(=O)N3CC[C@@]4(C(=O)Nc5ccccc54)[C@H]3C[C@H]21	43% and 35%	28% and 16%	0%	20%	58%		10%		29%	3%	16%
